Measurements taken from publication PMC3800034 (Journal of medicinal chemistry, 2013).
Entries after “also recorded” stand apart in the source; their conditions may differ. One block for each compound: values may come before it.

What was measured:
[1] = system: OXE receptor; details: cited from earlier work
[2] = system: neutrophil migration; details: cited from earlier work
[3] = target: OXE receptor (Homo sapiens, UniProt Q8TDS5); assay type: cell-based
[4] = system: response of neutrophils to LTB4; assay: LTB4-induced calcium mobilization in human neutrophils; assay type: cell-based; details: compound 10 µM, LTB4 10 nM
Summary of the method: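 Neutrophils from whole blood of healthy human donors, suspended in phosphate-buffered saline, loaded with indo-1, and moved to a cuvette with CaCl₂ (1.8 mM) and MgCl₂ (1 mM) 5 min before the run. Fluorescence was read at 37 °C in a spectrofluorimeter. After a stable baseline, vehicle or test compound was added, then LTB4 (10 nM) 2 min later. Digitonin followed to give maximal response.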

OXE receptor (Homo sapiens, UniProt Q8TDS5), sequence (Q8TDS5 whole entry): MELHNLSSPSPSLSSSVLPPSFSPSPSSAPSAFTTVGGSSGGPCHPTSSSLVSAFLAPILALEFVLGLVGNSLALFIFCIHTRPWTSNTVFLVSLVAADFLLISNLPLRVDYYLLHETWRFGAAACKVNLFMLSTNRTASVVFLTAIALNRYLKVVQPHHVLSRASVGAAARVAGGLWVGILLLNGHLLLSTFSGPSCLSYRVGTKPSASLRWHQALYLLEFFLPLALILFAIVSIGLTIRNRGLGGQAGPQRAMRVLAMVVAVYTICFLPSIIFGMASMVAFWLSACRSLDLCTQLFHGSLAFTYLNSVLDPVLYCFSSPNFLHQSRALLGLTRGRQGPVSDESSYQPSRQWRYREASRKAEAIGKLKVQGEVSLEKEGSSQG

SMILES: CCCCC/C=C\C[C@H](O)/C=C/C=C\C=C\C(=O)CCCC(=O)O [5-oxo-12S-HETE 6, 5-oxo-12S-HETE]
- effect on intracellular Ca++ levels in neutrophils ([1]; compound alone): virtually no effect
- block of 5-oxo-ETE-induced Ca++ mobilization ([1]; neutrophils): low µmolar range
- effect on 5-oxo-ETE-induced neutrophil migration [2]: inhibited

- mobilization of intracellular calcium by the compound alone (agonist activity) ([3]; compound 30 µM added to neutrophils): neither mobilized intracellular calcium
SMILES: O=C(O)CCCC(=O)n1ccc2ccccc21 [Compound 10, 5-(1H-indol-1-yl)-5-oxopentanoic acid]
- effect on the response to 5-oxo-ETE (antagonist activity) ([3]; compound 30 µM, 5-oxo-ETE 10 nM added 2 min later): nor altered the response to 5-oxo-ETE; also recorded: does not affect calcium mobilization

- inhibition of the effect of 5-oxo-ETE ([3]; compound 1 µM, 5-oxo-ETE 10 nM): substantially inhibited
- inhibition of the response to 5-oxo-ETE ([3]; compound 10 µM, 5-oxo-ETE 10 nM): completely inhibiting
SMILES: CCCCCCc1cc2ccccc2n1C(=O)CCCC(=O)O [Compound 26, 5-(2-Hexyl-1H-indol-1-yl)-5-oxo-valeric acid]
- effect on the response of neutrophils to LTB4 [4]: virtually no effect

- IC50 [3]: 400 ± 30 nM
- increase in potency compared with non-chlorinated compound 26 ([3]; 5-oxo-ETE-induced calcium mobilization, IC50 ratio): about 4 fold
SMILES: CCCCCCc1cc2ccc(Cl)cc2n1C(=O)CCCC(=O)O [Compound 39, 5-(6-Chloro-2-hexyl-1H-indol-1-yl)-5-oxo-valeric acid]
